In series [1] the target is T1, Protein deacetylase HDAC6 (Homo sapiens, UniProt Q9UBN7).
T1 sequence (Q9UBN7 whole entry): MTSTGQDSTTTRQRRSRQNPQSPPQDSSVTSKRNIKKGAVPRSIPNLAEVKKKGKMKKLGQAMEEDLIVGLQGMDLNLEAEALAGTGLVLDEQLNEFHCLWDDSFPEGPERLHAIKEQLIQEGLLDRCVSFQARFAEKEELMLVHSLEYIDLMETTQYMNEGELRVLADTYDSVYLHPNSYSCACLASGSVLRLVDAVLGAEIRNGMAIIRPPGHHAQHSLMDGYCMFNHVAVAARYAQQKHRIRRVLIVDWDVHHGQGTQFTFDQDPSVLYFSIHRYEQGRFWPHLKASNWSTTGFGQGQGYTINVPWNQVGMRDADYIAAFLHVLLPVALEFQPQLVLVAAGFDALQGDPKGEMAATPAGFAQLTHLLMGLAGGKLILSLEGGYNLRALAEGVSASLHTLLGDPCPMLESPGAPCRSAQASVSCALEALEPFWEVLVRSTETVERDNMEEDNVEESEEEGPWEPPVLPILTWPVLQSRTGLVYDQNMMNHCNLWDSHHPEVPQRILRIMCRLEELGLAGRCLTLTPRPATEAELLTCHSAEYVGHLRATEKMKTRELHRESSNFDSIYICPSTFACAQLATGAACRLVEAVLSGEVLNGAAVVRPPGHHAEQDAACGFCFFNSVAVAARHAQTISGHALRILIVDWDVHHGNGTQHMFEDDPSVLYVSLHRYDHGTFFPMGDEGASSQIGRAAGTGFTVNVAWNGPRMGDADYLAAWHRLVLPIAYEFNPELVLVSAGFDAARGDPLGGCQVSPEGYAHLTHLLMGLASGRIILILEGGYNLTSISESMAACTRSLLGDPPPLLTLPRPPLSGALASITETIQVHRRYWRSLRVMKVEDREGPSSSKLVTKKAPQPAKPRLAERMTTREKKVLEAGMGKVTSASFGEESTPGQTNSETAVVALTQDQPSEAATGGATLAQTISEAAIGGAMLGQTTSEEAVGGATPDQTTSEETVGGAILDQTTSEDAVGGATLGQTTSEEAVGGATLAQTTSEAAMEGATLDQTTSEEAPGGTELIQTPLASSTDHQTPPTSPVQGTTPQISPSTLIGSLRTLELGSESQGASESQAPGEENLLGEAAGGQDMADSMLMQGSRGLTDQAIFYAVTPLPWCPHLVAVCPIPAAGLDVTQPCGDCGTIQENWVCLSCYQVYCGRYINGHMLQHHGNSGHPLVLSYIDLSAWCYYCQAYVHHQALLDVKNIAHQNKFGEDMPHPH
Description: Inhibition of human recombinant HDAC6 using ZMAL (Z-Lys(Ac)-AMC) fluorogenic substrate incubated for 90 mins by fluorescence based assay.

For another series, the target named is Histone deacetylase 1 (Homo sapiens, UniProt Q13547). Description: Inhibition of human recombinant HDAC1 using ZMAL (Z-Lys(Ac)-AMC) fluorogenic substrate incubated for 90 mins by fluorescence based assay.
Series [2] in a line: Intrinsic clearance in human liver microsomes. It counts as ADME, Microsome.
In series [3] the test system is CCRF-HSB-2. Description: Potentiation of […]-induced cytotoxicity in human CCRF-HSB-2 cells assessed as reduction in cell viability at 2.5 to 5 uM incubated for 72 hrs in presence of 10 nM daunorubicin by cell-Titer-Glo luminescent cell viability assay. It counts as functional, cell-based. The settings on record: dose microM 2.5-5, time 72.0 hrs. A digest of the protocol:
(§1)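 HSB-2 cells in RPMI 1640 with 20% FCS on a semi-automated combination platform. Test compound was fixed at 2.5 or 5 μM, alone or with chemotherapeutics and glucocorticoids dispensed at 10 nM-25 μM. Viability read by CellTiter-Glo luminescence after 72 h.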

A further series has as its target T2, Histone deacetylase 8 (Homo sapiens, UniProt Q9BY41).
T2 sequence (Q9BY41 whole entry): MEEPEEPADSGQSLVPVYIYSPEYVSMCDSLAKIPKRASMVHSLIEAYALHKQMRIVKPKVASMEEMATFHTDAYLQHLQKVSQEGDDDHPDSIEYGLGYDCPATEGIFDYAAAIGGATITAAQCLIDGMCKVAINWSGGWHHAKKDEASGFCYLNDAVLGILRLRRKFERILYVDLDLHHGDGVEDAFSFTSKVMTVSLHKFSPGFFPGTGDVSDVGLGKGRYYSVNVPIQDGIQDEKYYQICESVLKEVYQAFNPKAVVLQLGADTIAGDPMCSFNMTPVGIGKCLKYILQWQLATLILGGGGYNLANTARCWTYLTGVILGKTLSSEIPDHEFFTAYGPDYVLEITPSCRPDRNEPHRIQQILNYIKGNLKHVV
Description: Inhibition of human recombinant HDAC8 using Boc-Lys-(epsilon-Tfa)-AMC fluorogenic substrate incubated for 90 mins by fluorescence based assay. In outline: (§2)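 Human recombinant HDAC4 or HDAC8, 20 ng per well, in Tris-HCl pH 8.0 buffer with 1 mg/mL BSA. Enzyme was preincubated 5 min with inhibitor, then started with Boc-Lys(ε-Tfa)-AMC, 100 μM for HDAC4 or 60 μM for HDAC8. […] Fluorescence ex 355/em 460 nm was read 15 min later.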

In the next series the target is Histone deacetylase 3 (Homo sapiens, UniProt O15379). Description: Inhibition of human recombinant HDAC3 using ZMAL (Z-Lys(Ac)-AMC) fluorogenic substrate incubated for 90 mins by fluorescence based assay. In outline:
(§3)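 Enzyme was incubated with compound and ZMAL substrate (21.43 μM stock in assay buffer) for 90 min at 37 °C. Trypsin development followed for 30 min at 37 °C, then fluorescence at ex 355/em 460 nm. Duplicates, at least two independent experiments.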

The subject of series [4] is CCRF-HSB-2. Description: Potentiation of epirubicin-induced cytotoxicity in human CCRF-HSB-2 cells assessed as reduction in cell viability at 2.5 to 5 uM incubated for 72 hrs in presence of 10 nM epirubicin1 by cell-Titer-Glo luminescent cell viability assay. The settings on record: dose microM 2.5-5, time 72.0 hrs. It counts as functional, cell-based. In outline: as §1

For series [5], the target named is T3, Protein deacetylase HDAC6 (Homo sapiens) (UniProt Q9UBN7).
T3 sequence (whole entry): T1 sequence (Q9UBN7 whole entry)
Description: Inhibition of HDAC6 in human HL60 cells assessed as induction of alpha-tubulin acetylation at 2.5 to 5 uM incubated for 24 hrs by immunoblot analysis. The format is cell-based. The settings on record: HL-60, dose microM 2.5-5, time […].

Another series concerns SUP-B15. Description: Cytotoxicity in human SUP-B15 cells assessed as reduction in cell viability incubated for 72 hrs by cell-Titer-Glo luminescent cell viability assay. It counts as cell-based. The settings on record: SUP-B15, 72 h. In outline:
(§4)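 Leukaemia lines kept in RPMI 1640 with 20% FCS (SUP-B15 in McCoy's 5A with 20% FCS). Compound dispensed digitally at increasing concentrations from 1 μM to 50 μM. Viability read by CellTiter-Glo luminescence after 72 h. Raw data were normalized to controls and IC50 was fitted by sigmoid nonlinear regression.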

For series [6], the system named is HL-60. Description: Potentiation of bortezomib-induced apoptosis in human HL-60 cells assessed as increase in number of late apoptotic/dead cells at 2.5 to 5 uM incubated for 24 hrs in presence of 0.6 to 1.2 nM bortezomib- by Annexin V and PI staining based FACS analysis. The format is functional, cell-based. The settings on record: dose microM 2.5-5, time […]. A digest of the protocol: (§5)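 HL60 cells in RPMI 1640 with 10% FCS at 37°C, 5% CO2. Cells were exposed to test compound at 2.5 or 5 μM, alone or combined with bortezomib, for 24 h. Annexin V/propidium iodide staining was read by FACS; n=3, with paired two-tailed Student's t-test.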
(In general: A flow cytometer gives signals particle by particle.)

The next series relates to TALL-1. Description: Cytotoxicity in human TALL-1 cells assessed as reduction in cell viability incubated for 72 hrs by cell-Titer-Glo luminescent cell viability assay. It counts as cell-based. The settings on record: TALL-1, 72 h. A digest of the protocol:
as §4

For another series, the system named is Jurkat. Description: Cytotoxicity in human Jurkat cells assessed as reduction in cell viability incubated for 72 hrs by cell-Titer-Glo luminescent cell viability assay. The format is cell-based. In outline: as §4
A further series has as its target Histone deacetylase 4 (Homo sapiens, UniProt P56524). Description: Inhibition of human recombinant HDAC4 using Boc-Lys-(epsilon-Tfa)-AMC fluorogenic substrate incubated for 90 mins by fluorescence based assay. A digest of the protocol:
as §2

Series [7] can be described thus: Intrinsic clearance in mouse liver microsomes. The format is ADME, Microsome. For orientation: Liver microsomes are vesicles of endoplasmic reticulum, rich in cytochrome P450 enzymes.
A further series concerns the target Histone deacetylase 2 (Homo sapiens, UniProt Q92769). Description: Inhibition of human recombinant HDAC2 using ZMAL (Z-Lys(Ac)-AMC) fluorogenic substrate incubated for 90 mins by fluorescence based assay. A digest of the protocol:
as §3

Series [8] deals with CCRF-HSB-2. Description: Cytotoxicity in human CCRF-HSB-2 cells assessed as reduction in cell viability at 2.5 to 5 uM incubated for 72 hrs by cell-Titer-Glo luminescent cell viability assay. It counts as cell-based. The settings on record: ccrf-hsb-2, 72 h, dose 2.5-5 µM. In outline:
as §1

For series [9], the system named is HL-60. Description: Induction of apoptosis in human HL-60 cells at 2.5 to 5 uM incubated for 24 hrs by Annexin V and PI staining based FACS analysis. It counts as cell-based. The settings on record: hl-60, 24 h, dose 2.5-5 µM. A digest of the protocol: as §5
The test system of another series is K562. Description: Cytotoxicity in human K562 cells assessed as reduction in cell viability incubated for 72 hrs by cell-Titer-Glo luminescent cell viability assay. It counts as cell-based. The settings on record: K562, 72 h. In outline: (§6)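 Cells were exposed in 384-well format to a digitally dispensed concentration series of 1–50 μM. Viability was read by CellTiter-Glo luminescence after 72 h. Data were normalized to controls, and IC50 came from nonlinear regression of a sigmoid dose curve. K562 was maintained in RPMI 1640 with 10% FCS at 37 °C and 5% CO2. MOLT-4 was maintained in RPMI 1640 with 20% FCS.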

The subject of another series is MOLT-4. Description: Cytotoxicity in human MOLT-4 cells assessed as reduction in cell viability incubated for 72 hrs by cell-Titer-Glo luminescent cell viability assay. The format is cell-based. The settings on record: MOLT-4, 72 h. In outline:
as §6

The target of series [10] is Class 1 histone deacetylase (Homo sapiens) (UniProt Q13547+O15379+Q92769+Q9BY41). Description: Inhibition of class-1 HDAC in human HL60 cells assessed as induction of histone H3 acetylation at 2.5 to 5 uM incubated for 24 hrs by immunoblot analysis. It counts as cell-based. The settings on record: HL-60, dose microM 2.5-5, time […].
For series [11], the system named is CCRF-HSB-2. Description: Cytotoxicity in human CCRF-HSB-2 cells assessed as reduction in cell viability incubated for 72 hrs by cell-Titer-Glo luminescent cell viability assay. It counts as cell-based. The settings on record: CCRF-HSB-2, 72 h. In outline: as §4

pIC50: −log10 of the molar value. Active and inactive are the calls of the source. The rule behind the calls is not given here.

The source of these data is ChEMBL document CHEMBL4725369, “Multicomponent Synthesis, Binding Mode, and Structure-Activity Relationship of Selective Histone Deacetylase 6 (HDAC6) Inhibitors with Bifurcated Capping Groups” (J Med Chem, 2020).

Histone deacetylase 1, sequence (Q13547 whole entry): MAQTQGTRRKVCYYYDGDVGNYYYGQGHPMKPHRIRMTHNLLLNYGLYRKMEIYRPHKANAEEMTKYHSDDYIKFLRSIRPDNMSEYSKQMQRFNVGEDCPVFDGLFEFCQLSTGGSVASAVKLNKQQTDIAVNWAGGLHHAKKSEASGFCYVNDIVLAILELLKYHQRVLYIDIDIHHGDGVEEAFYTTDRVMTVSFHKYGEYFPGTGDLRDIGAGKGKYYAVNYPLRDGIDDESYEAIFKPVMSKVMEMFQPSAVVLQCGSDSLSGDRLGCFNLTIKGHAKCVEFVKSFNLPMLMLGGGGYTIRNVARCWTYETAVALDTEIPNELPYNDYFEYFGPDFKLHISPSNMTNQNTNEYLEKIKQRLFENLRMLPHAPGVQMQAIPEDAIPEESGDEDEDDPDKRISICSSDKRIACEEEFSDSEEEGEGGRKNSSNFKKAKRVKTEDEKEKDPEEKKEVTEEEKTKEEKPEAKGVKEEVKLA
Histone deacetylase 4, sequence (P56524 whole entry): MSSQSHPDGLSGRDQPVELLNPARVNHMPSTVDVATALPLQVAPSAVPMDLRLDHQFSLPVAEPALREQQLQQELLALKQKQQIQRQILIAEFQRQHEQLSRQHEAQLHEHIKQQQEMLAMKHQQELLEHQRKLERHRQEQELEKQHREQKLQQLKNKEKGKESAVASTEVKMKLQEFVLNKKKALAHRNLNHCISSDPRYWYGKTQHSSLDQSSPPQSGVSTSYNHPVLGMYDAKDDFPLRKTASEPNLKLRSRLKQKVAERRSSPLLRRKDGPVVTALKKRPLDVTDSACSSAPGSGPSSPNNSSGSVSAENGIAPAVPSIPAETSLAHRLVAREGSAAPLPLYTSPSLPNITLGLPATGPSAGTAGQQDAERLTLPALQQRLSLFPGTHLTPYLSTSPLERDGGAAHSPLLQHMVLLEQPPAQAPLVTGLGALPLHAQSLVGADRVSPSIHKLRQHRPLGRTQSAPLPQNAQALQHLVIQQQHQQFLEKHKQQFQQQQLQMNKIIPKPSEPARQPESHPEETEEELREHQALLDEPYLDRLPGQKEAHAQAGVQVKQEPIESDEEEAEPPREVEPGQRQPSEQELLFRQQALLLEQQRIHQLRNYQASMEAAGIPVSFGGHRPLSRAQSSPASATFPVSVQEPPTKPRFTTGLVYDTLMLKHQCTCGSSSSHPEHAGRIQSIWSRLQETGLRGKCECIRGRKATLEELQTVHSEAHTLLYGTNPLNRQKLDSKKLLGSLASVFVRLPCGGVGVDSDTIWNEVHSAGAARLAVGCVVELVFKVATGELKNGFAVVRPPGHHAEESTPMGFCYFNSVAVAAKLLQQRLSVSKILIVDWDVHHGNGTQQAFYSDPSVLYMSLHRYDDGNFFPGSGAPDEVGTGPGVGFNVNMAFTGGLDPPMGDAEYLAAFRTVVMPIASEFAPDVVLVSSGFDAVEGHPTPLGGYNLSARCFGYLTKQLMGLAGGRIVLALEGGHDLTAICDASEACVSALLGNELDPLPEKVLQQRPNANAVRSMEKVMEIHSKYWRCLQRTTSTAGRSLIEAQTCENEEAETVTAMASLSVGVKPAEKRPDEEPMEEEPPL
Histone deacetylase 2, sequence (Q92769 whole entry): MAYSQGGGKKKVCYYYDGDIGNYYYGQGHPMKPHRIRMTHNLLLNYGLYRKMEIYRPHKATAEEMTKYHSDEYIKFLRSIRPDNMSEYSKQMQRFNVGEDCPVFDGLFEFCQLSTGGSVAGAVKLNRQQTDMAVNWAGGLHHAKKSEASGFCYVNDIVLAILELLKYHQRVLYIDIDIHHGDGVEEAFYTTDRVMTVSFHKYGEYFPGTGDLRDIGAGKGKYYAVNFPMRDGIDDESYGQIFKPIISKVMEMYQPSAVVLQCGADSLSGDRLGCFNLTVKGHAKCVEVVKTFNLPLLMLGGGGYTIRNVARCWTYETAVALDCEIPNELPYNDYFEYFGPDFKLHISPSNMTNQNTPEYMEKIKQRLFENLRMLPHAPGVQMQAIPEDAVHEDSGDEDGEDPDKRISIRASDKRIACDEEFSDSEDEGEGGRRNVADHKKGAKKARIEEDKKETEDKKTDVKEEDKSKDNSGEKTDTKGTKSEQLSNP
Histone deacetylase 3, sequence (O15379 whole entry): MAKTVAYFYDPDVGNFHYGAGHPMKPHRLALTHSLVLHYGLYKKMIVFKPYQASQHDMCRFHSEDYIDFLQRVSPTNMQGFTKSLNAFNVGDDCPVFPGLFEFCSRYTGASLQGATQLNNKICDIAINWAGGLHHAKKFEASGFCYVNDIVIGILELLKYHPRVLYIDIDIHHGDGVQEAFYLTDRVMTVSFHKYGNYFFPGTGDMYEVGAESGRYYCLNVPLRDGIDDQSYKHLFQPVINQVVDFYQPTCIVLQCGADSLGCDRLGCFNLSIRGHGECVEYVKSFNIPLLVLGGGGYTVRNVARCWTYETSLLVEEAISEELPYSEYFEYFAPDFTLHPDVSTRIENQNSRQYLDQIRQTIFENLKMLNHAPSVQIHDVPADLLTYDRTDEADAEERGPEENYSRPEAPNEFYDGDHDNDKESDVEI

For `O=C(NO)c1ccc(CNC(c2ccccc2)c2nnnn2Cc2ccccc2)cc1` (stereo not drawn), the pIC50 in series [1] was 7.00; on Histone deacetylase 1, 5.47.

`CC(C)(C)n1nnnc1CNCc1ccc(C(=O)NO)cc1`: the values for the pIC50 (in series [1]; at Histone deacetylase 1) were 6.48 and 5.08, respectively.

For the molecule `O=C(NO)c1ccc(CNCc2nnnn2Cc2ccccc2)cc1`, the results for the pIC50 (in [1]; on Histone deacetylase 1) were 7.00 and 5.61, respectively.

In the case of `O=C(NO)c1ccc(CNC(c2ccccc2)c2nnnn2C2CCCCC2)cc1` (stereo not drawn), the results for the negative logarithm of the IC50 (pIC50) (in [1]; at Histone deacetylase 1) were 6.92 and 5.39, respectively.

With `O=C(NO)c1ccc(CNCc2nnnn2C2CCCCC2)cc1`, the negative logarithm of the IC50 (pIC50) is 6.92 in [1] and 5.69 at Histone deacetylase 1.

Take `CCCCC(NCc1ccc(C(=O)NO)cc1)c1nnnn1Cc1ccccc1` (stereo not drawn): the values for the negative-log IC50 (pIC50) (in [1]; at Histone deacetylase 1) were 6.92 and 5.70, respectively.

As to `O=C(NO)c1ccc(CN(Cc2nnnn2Cc2ccccc2)C(=O)c2ccccc2C(F)(F)F)cc1`, the figures for the CLint in series [2] and in [7] were 30 µL/min/mg and 26 µL/min/mg, respectively. In addition, the outcome in the series with CCRF-HSB-2 [3], in the series on CCRF-HSB-2 [4] and in the series with HL-60 [6] was Active. The pIC50 is 4.83 on Histone deacetylase 8; 5.07 at Histone deacetylase 3; 4.65 in the series on SUP-B15; 7.52 in series [1]; 4.31 in the series with TALL-1; 5.29 on Histone deacetylase 1. Besides, the pIC50 with Jurkat was 4.49; at Histone deacetylase 4 it was 4.26; on Histone deacetylase 2, 5.65; in the series with K562, 4.38; with MOLT-4 it was 4.37; in the series with CCRF-HSB-2 [11] it was 4.29. Moreover, in series [5], the inhibition result was “Active”. For the same molecule, the Activity entry in the series on CCRF-HSB-2 [8] and in the series with HL-60 [9] was “Non-Toxic” throughout. Also, the inhibition entry in series [10] was “inactive”.

For the molecule `CC(C)c1ccc(C(=O)N(Cc2ccc(C(=O)NO)cc2)Cc2nnnn2Cc2ccccc2)cc1`, the pIC50 in [1] was 6.49; on Histone deacetylase 1, 5.75.

Consider `O=C(NO)c1ccc(CN(Cc2nnnn2C2CCCCC2)C(=O)c2ccccc2)cc1`, for which the pIC50 in series [1] was 7.15; at Histone deacetylase 1, 5.63.

In the case of `Cc1ccccc1C(=O)N(Cc1ccc(C(=O)NO)cc1)Cc1nnnn1C1CCCCC1`, the results for the pIC50 (in series [1]; at Histone deacetylase 1) were 7.22 and 5.52, respectively.

For the molecule `Cc1cc(C)cc(C(=O)N(Cc2ccc(C(=O)NO)cc2)Cc2nnnn2Cc2ccccc2)c1`, the pIC50 in series [1] was 7.10; on Histone deacetylase 1, 6.05.

As to `O=C(NO)c1ccc(CN(Cc2nnnn2Cc2ccccc2)C(=O)c2ccccc2)cc1`, the values for the pIC50 (in series [1]; at Histone deacetylase 1) were 7.52 and 5.91, respectively.

As a reminder, the pIC50 is the negative decadic logarithm of the IC50, by convention in mol/L.
